In the library only some 3.8% were active in any assay of this set; here they are far more common.
KCNQ1 block – blocks the human KCNQ1 potassium channel | P51787 | CHO-K1 KCNQ1, FluxOR thallium flux fluorescence; hits give high values | B-score at 10 µM | hit rate 1.3% among 310,000;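 active = compounds whose thallium flux B-score, printed positive for inhibition, exceeds three library SD while starting fluorescence stays within three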;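 also: channel opened by potassium depolarization with thallium stimulus after 20 min compound exposure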
Kir21 block – inhibitors of mouse Kir2.1 inward-rectifier potassium channel; P35561; hit rate 0.85% among 310,000; HEK293-Kir2.1, FluxOR thallium flux fluorescence; hits give low values; B-score at 10 µM;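 active = fluorescence ratio B-score at or below minus 3 SD of library scores, with starting-brightness B-score within 2 SD, cut at about -4.2 in these data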;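 also: channel flux triggered by added potassium and thallium sulfate stimulus; B-score of peak minus minimum fluorescence over baseline after thallium stimulus; more negative B-score means stronger Kir2.1 block with less thallium influx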
KCNQ1 pot – potentiators or activators of human KCNQ1 potassium channel; AID 2648; CHO-K1 KCNQ1, thallium flux FluxOR fluorescence; hits give high values; P51787; B-score at 10 µM; hit rate 0.35% among 310,000;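 active = fluorescence ratio B-score, a plate-corrected score, at least three library SD, with initial intensity B-score within 5 SD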
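Test system: CHO-K1 cells stably expressing KCNQ1 / Medium: assay buffer / Also added: depolarizing K+/Tl+ stimulus, K2SO4 and Tl2SO4 each 12.5 mM in 5x stock / Incubation: 90 min dye loading and 20 min compound exposure, both at room temperature / Signal: thallium influx via FluxOR fluorescence, kinetic imaging / Evaluation: B score of baseline-normalized fluorescence ratio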
KCNK3 block – human KCNK3 channel inhibition, primary screen; B-score at 10 µM; CHO-KCNK3 thallium flux, FluxOR fluorescence; hits give low values; hit rate 0.84% among 340,000;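 active = B-score under library mean minus 4 SD, starting fluorescence ratio at most library mean plus 5 SD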;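 also: more negative B-score means stronger inhibition of thallium flux through KCNK3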
hERG rescue – hERG (human) protection from proarrhythmic block; activation (rescue from dofetilide block), less the hit threshold, % at 10 µM; AID 1511; hit rate 0.51% among 310,000; CHO-hERG, FluxOR thallium flux, dofetilide IC70 present;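 active = activation above the mean of controls blocked by dofetilide plus 5 SD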;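 also: thallium influx through hERG after potassium depolarization seen as dye fluorescence rise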
Target sequence (Q12809 whole entry, looked up): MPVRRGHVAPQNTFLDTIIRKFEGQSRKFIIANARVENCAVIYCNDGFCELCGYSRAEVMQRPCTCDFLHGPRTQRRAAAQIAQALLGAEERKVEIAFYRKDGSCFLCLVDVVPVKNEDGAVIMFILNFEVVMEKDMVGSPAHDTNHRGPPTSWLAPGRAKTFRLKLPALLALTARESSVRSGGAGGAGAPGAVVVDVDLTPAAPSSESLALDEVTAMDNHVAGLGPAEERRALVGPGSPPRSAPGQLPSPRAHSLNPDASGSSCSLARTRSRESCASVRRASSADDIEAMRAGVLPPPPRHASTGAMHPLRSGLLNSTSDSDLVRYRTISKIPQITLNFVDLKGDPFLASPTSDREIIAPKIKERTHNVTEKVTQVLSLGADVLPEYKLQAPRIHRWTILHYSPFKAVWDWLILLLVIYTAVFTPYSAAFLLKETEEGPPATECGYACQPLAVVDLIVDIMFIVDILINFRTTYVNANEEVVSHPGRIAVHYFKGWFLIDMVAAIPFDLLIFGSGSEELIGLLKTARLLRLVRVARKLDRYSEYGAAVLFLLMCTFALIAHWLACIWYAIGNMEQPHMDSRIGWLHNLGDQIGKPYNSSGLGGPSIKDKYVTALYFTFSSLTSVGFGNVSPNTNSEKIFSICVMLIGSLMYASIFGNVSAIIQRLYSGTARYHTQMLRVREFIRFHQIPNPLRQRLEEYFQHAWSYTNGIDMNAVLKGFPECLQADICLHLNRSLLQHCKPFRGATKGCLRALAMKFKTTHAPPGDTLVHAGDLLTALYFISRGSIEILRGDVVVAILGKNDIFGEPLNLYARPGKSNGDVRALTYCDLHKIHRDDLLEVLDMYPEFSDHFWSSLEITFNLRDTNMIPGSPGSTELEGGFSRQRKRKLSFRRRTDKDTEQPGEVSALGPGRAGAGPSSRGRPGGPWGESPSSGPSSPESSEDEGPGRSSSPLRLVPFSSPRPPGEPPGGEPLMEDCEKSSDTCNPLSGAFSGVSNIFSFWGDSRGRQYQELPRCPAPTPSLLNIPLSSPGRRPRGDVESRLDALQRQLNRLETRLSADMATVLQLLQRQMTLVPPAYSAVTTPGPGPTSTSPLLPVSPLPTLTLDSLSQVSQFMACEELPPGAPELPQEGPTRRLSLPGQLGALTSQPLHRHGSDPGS
KCNK9 inh – blocks the human KCNK9 two-pore domain potassium channel | Q9NPC2 | HEK293 KCNK9, FluxOR thallium flux fluorescence; hits give low values | B-score at 10 µM | hit rate 1.2% among 310,000 | AID 488922;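 active = ratio B-score over 3 SD below the library mean, with starting fluorescence within 5 SD of its mean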;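 also: negative B-score means less thallium flux so channel inhibition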
KCNK9 block conf – human KCNK9 inhibitor confirmation. shares compounds with KCNK9 inh. HEK293 KCNK9 cells, FluxOR thallium flux fluorescence. inhibition, % at 10 µM. hit rate 43% among 4,900. AID 492992;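 active = thallium signal inhibited by more than 5 SD of the compound-free buffer control wells, on both duplicate plates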;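 also: 0% = assay buffer control wells without compound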
Kir21 sel – mouse Kir2.1 off-target activity of KCNK9 modulators. inhibition, % at 10 µM. shares compounds with KCNK9 inh. Kir2.1 cells, FluxOR thallium flux fluorescence. AID 492993. hit rate 4% among 4,900;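 active = thallium signal drop more than 5 SD beyond the mean of the no-compound control wells, seen in both duplicate plates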;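 also: signal is fluorescence rise after thallium addition divided by baseline fluorescence; plate controls were assay buffer only for no effect and full block by chlorpromazine control for full effect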
KCNK9 uninduced – second check of KCNK9 modulator effects in non-induced HEK293 cells; FluxOR thallium flux; hit rate 40% among 4,900; inhibition, % at 10 µM; shares compounds with KCNK9 inh;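 active = thallium signal drop beyond 5 SD of the untreated control mean, on both duplicate plates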;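 also: plate controls were buffer only IC0 wells for no effect and SID17386958 at its maximal inhibitory level for full effect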
Starred values were filed as active, the others as inactive; i = inactive; . = no result shown.

SMILES	KCNQ1 block	Kir21 block	KCNQ1 pot	KCNK3 block	hERG rescue	KCNK9 inh	KCNK9 block conf	Kir21 sel	KCNK9 uninduced
COc1cc(/C=C2\SC(=S)N(NS(=O)(=O)c3ccc(C)cc3)C2=O)cc(OC)c1OC	i	-0.01	i	i	-13	i	i	i	i
Cc1ccc(-c2ccc(C(=O)Nc3cccc(F)c3)o2)c2ccccc12	i	1.5	i	i	-17	i	i	i	i
O=C(CN1C(=O)S/C(=C\c2cc(Cl)c(O)c(Cl)c2)C1=O)Nc1ccccc1	i	-1.4	i	i	12*	i	i	i	i
O=C(Nc1nc(-c2ccccc2)cs1)c1cccc(S(=O)(=O)N2CCN(Cc3ccccc3)CC2)c1	i	-3.7	i	i	-7	i	i	i	i
O=C(CSc1ccncc1)Nc1ccc2ccccc2c1	i	0.81	i	i	-9	i	.	.	.
CC1(C)C=Cc2c(ccc3c2OC[C@H](c2ccc(O)cc2O)C3)O1	.	.	.	i	.	.	.	.	.
CCOC(=O)C1=C(C)N=C2SCCC(=O)N2C1c1ccc(C(=O)OC)cc1 (centres undefined)	i	0.06	i	i	-8	i	.	.	.
O=[N+]([O-])c1ccc(COc2cccc(CNc3ccc(Br)cc3)c2)cc1	i	1.2	i	i	-16	-10*	i	i	37%*
COc1ccc(/C=N/NC(=O)c2nc(-c3ccccc3)cc(-c3ccccc3)n2)cc1OC	i	-2.2	i	i	-16	-9.7*	31%*	i	i
CCN1/C(=C/c2sc(-c3ccccc3C)c[n+]2C)Sc2ccccc21	11*	-7.6*	i	-10*	-52	-13*	69%*	64%*	28%*
CC1=CC(C)C2(COC(=O)Nc3ccccc3)COC(C)C1C2C (centres undefined)	i	-1.7	i	i	-13	i	i	i	i
Cc1ccc(CN2CCN(C(=O)c3cccc4ccccc34)CC2)cc1	i	-3.8	i	i	-11	i	.	.	.
COc1cc(/C=C2\SC(=Nc3ccccc3)N(CCc3c[nH]c4ccccc34)C2=O)ccc1OC(C)C(=O)O (centres undefined)	i	-0.32	i	i	-11	i	.	.	.
COc1ccc(-c2nc3ccccc3nc2-c2ccccc2)cc1OC	i	-0.78	i	i	-19	i	.	.	.
CCCC(C)C(=O)Nc1nc(C)c(-c2csc(Nc3cc(OC)ccc3OC)n2)s1 (centres undefined)	i	-1.3	i	i	-22	-18*	46%*	i	i
COc1ccc(N(CCCN2C(=O)c3cccc4cccc(c34)C2=O)C(=O)c2cccnc2)cc1	i	-0.2	i	i	-8	i	i	i	i
COC(=O)CNC(c1ccccc1)c1cc(Br)ccc1NC(=O)OCc1ccccc1 (centres undefined)	i	-1.5	i	i	-5	-18*	74%*	i	64%*
O=C(O)CSc1cc(NS(=O)(=O)c2ccc(Br)cc2)c2ccccc2c1O	i	1.3	i	i	-7	i	i	i	28%*
Cc1ccc(/C(=N\O)c2oc3c(C)c4oc(=O)cc(C)c4cc3c2C)cc1	8*	0.04	i	i	-6	-9.3*	28%*	i	44%*
CC[C@]12c3[nH]c4cc(-c5ccco5)ccc4c3CCN1C(=O)[C@@H](CC(=O)NC(C)(C)C)C[C@@H]2C(=O)N1CCN(C(=O)C2CC2)CC1	.	.	.	i	.	.	.	.	.
CC(CC(=O)Nc1cccc(S(=O)(=O)N2CCCCC2)c1)c1ccccc1 (centres undefined)	.	.	.	i	.	.	.	.	.
COC(=O)N/N=C/c1cc(Br)ccc1O	i	-0.16	i	i	-3	i	.	.	.
CC(C)(C)c1ccc(CNC(=O)c2ccc3c(c2)NC(=O)CO3)cc1	i	1.1	i	i	3	i	.	.	.
Cc1ccc(C)c(Oc2cc(NN3CCCCC3)c([N+](=O)[O-])cc2[N+](=O)[O-])c1	i	-1.1	i	i	-8	-11*	32%*	i	i
O=C1NC(=O)C(Cc2c[nH]c3ccccc23)N1 (centres undefined)	i	1.3	i	i	-7	i	.	.	.
SMILES	KCNQ1 block	Kir21 block	KCNQ1 pot	KCNK3 block	hERG rescue	KCNK9 inh	KCNK9 block conf	Kir21 sel	KCNK9 uninduced
Cc1ccc(C2=NN(S(=O)(=O)c3ccccc3)C(c3ccco3)C2)cc1 (centres undefined)	.	.	.	i	.	.	.	.	.
CCCOc1ccc(C(=O)N(CC(C)C)c2c(N)n(Cc3ccccc3)c(=O)[nH]c2=O)cc1	i	1.1	i	i	1	i	.	.	.
CC(/C=N/n1c(-c2ccccc2)n[nH]c1=S)=C\c1ccco1	i	0.15	i	i	-11	i	.	.	.
OC(CSc1c(Cl)cccc1Cl)CN1CCN(c2ccccc2F)CC1 (centres undefined)	i	-0.01	i	i	-26	i	i	i	i
CCc1nc(SCC(=O)Nc2nnc(CC(C)C)s2)n[nH]1	i	1.1	i	i	-10	i	.	.	.
c1ccc(COC2CCCN(Cc3nc(Cc4ccccc4)no3)C2)cc1 (centres undefined)	i	-1.1	i	i	-9	i	i	i	i
COc1ccc(C(=O)N2c3cc4c(cc3C(C)=CC2(C)C)OCO4)cc1	i	2.2	i	i	-9	-11*	26%*	i	42%*
COCCNC(=S)N(CCc1c(C)[nH]c2ccccc12)Cc1ccco1	i	-4.7*	i	i	-6	i	i	i	i
CN(Cc1ccccc1)C1CCCN(C(=O)c2ccc(Cl)s2)C1 (centres undefined)	i	-0.14	i	i	-8	i	i	i	i
CCCCn1c(SCc2nc3ccccc3s2)nc2ccccc2c1=O	i	0.04	i	i	-8	-12*	68%*	i	40%*
COC(=O)C(CO)NC(=O)C1CCCN1C(=O)CNC(=O)OCc1ccccc1 (centres undefined)	i	-0.01	i	i	-4	i	.	.	.
CNc1nc(SCc2ccccc2Cl)nc2c1CCCC2	i	3.5	i	i	-8	-11*	28%*	i	38%*
CC(NC(=O)c1cc2cc(Br)ccc2oc1=N)c1ccccc1 (centres undefined)	i	0.51	i	i	-16	i	i	i	i

Bioassay records as filed in PubChem BioAssay.
